“And” between values parts separate entries of the source, which are not always exact repeats. Equal entries are not always repeated.
Tests used:
Rattus norvegicus [1] = assay: Compound was evaluated for diuretic activity determined by the ability to induce electrolytic excretion (K+) at a time period of 0-24 hr for dose 3 mg/kg; format: functional, Urine
Outline: (§1)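 Female Sprague-Dawley rats weighing 160-170 g were dosed orally at 3, 9, 27 or 81 mg/kg, housed three per cage, with three cages per dose. Urinary Na+, K+ and Cl- (mequiv × 100) and urine volume (mL) were measured over 0-5 h and 0-24 h after dosing. A placebo group was run alongside.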

Rattus norvegicus [2] = assay: Compound was evaluated for diuretic activity determined by the ability to induce electrolytic excretion (K+) at a time period of 0-24 hr for dose 81 mg/kg; format: functional, Urine; parameters: unit: mequiv × 100; outline: as §1
Rattus norvegicus [3] = assay: Compound was evaluated for diuretic activity determined by the ability to induce electrolytic excretion (K+) at a time period of 0-24 hr for dose 9 mg/kg; format: functional, Urine; outline: as §1
Rattus norvegicus [4] = assay: Compound was evaluated for diuretic activity determined by the ability to induce electrolytic excretion (K+) at a time period of 0-5 hr for dose 27 mg/kg; format: functional, Urine; outline: as §1
Rattus norvegicus [5] = assay: Compound was evaluated for diuretic activity determined by the ability to induce electrolytic excretion (K+) at a time period of 0-5 hr for dose 3 mg/kg; format: functional, Urine; outline: as §1
Rattus norvegicus [6] = assay: Compound was evaluated for diuretic activity determined by the ability to induce electrolytic excretion (K+) at a time period of 0-5 hr for dose 81 mg/kg; format: functional, Urine; outline: as §1
Rattus norvegicus [7] = assay: Compound was evaluated for diuretic activity determined by the ability to induce electrolytic excretion (K+) at a time period of 0-5 hr for dose 9 mg/kg; format: functional, Urine; outline: as §1
Rattus norvegicus [8] = assay: Compound was evaluated for diuretic activity determined by the ability to induce electrolytic excretion (Na+) at a time period of 0-24 hr for dose 27 mg/kg; format: functional, Urine; outline: as §1
Rattus norvegicus [9] = assay: Compound was evaluated for diuretic activity determined by the ability to induce electrolytic excretion (Na+) at a time period of 0-24 hr for dose 3 mg/kg; format: functional, Urine; outline: as §1
Rattus norvegicus [10] = assay: Compound was evaluated for diuretic activity determined by the ability to induce electrolytic excretion (Na+) at a time period of 0-24 hr for dose 81 mg/kg; format: functional, Urine; outline: as §1
Rattus norvegicus [11] = assay: Compound was evaluated for diuretic activity determined by the ability to induce electrolytic excretion (Na+) at a time period of 0-24 hr for dose 9 mg/kg; format: functional, Urine; outline: as §1
Rattus norvegicus [12] = assay: Compound was evaluated for diuretic activity determined by the ability to induce electrolytic excretion (Na+) at a time period of 0-5 hr for dose 27 mg/kg; format: functional, Urine; outline: as §1
Rattus norvegicus [13] = assay: Compound was evaluated for diuretic activity determined by the ability to induce electrolytic excretion (Na+) at a time period of 0-5 hr for dose 3 mg/kg; format: functional, Urine; outline: as §1
Rattus norvegicus [14] = assay: Compound was evaluated for diuretic activity determined by the ability to induce electrolytic excretion (Na+) at a time period of 0-5 hr for dose 81 mg/kg; format: functional, Urine; outline: as §1
Rattus norvegicus [15] = assay: Compound was evaluated for diuretic activity determined by the ability to induce electrolytic excretion (Na+) at a time period of 0-5 hr for dose 9 mg/kg; format: functional, Urine; outline: as §1
Rattus norvegicus [16] = assay: Compound was evaluated for diuretic activity determined by the to induce electrolytic excretion (Cl-) at a time period of 0-24 hr for dose 81 mg/kg; format: functional, Urine; outline: as §1
Rattus norvegicus [17] = assay: Compound was evaluated for diuretic activity determined by the ability to induce electrolytic excretion (Cl-) at a time period of 0-24 hr for dose 27 mg/kg; format: functional, Urine; outline: as §1
Rattus norvegicus [18] = assay: Compound was evaluated for diuretic activity determined by the ability to induce electrolytic excretion (Cl-) at a time period of 0-24 hr for dose 3 mg/kg; format: functional, Urine; outline: as §1
Rattus norvegicus [19] = assay: Compound was evaluated for diuretic activity determined by the ability to induce electrolytic excretion (Cl-) at a time period of 0-24 hr for dose 9 mg/kg; format: functional, Urine; outline: as §1
Rattus norvegicus [20] = assay: Compound was evaluated for diuretic activity determined by the ability to induce electrolytic excretion (Cl-) at a time period of 0-5 hr for dose 3 mg/kg; format: functional, Urine; outline: as §1
Rattus norvegicus [21] = assay: Compound was evaluated for diuretic activity determined by the ability to induce electrolytic excretion (Cl-) at a time period of 0-5 hr for dose 81 mg/kg; format: functional, Urine; outline: as §1
Rattus norvegicus [22] = assay: Compound was evaluated for diuretic activity determined by the ability to induce electrolytic excretion (Cl-) at a time period of 0-5 hr for dose 9 mg/kg; format: functional, Urine; outline: as §1
Rattus norvegicus [23] = assay: Compound was evaluated for diuretic activity determined by the ability to induce electrolytic excretion (K+) at a time period of 0-24 hr for dose 27 mg/kg; format: functional, Urine; outline: as §1
Rattus norvegicus [24] = assay: Urine volumes was determined in Sprague-Dawley rats at time period of 0-5 hours at 27 mg/kg; format: functional
Outline: (§2)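 Female Sprague-Dawley rats (160-170 g) were dosed orally at 3-81 mg/kg, with a placebo group. Housing was three rats per cage and three cages per dose. Urinary Na+, K+ and Cl- (mequiv × 100) and urine volume were measured over 0-5 h and 0-24 h.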

Rattus norvegicus [25] = assay: Urine volumes was determined in Sprague-Dawley rats at time period of 0-5 hours at 3 mg/kg; format: functional; outline: as §2
Rattus norvegicus [26] = assay: Urine volumes was determined in Sprague-Dawley rats at time period of 0-5 hours at 81 mg/kg; format: functional; outline: as §2
Rattus norvegicus [27] = assay: Urine volumes was determined in Sprague-Dawley rats at time period of 0-5 hours at 9 mg/kg; format: functional; outline: as §2
Rattus norvegicus [28] = assay: Compound was evaluated for diuretic activity determined by the ability to induce electrolytic excretion (Cl-) at a time period of 0-5 hr for dose 27 mg/kg; format: functional, Urine; outline: as §1
Canis familiaris [29] = assay: Compound was evaluated for percentage recovery from urine after administration of 0.1 mg/kg dose; format: functional, organism-based; parameters: dose 0.1 mg/kg; conditions: Canis lupus familiaris
Outline: (§3)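 Catheterized mongrel dogs (average 14-16 kg, 6 per group) were given oral doses of 0.1-1.0 mg/kg. Urine was collected at 0-6 h and 6-24 h. Each 1-mL aliquot was partitioned between saturated Na2CO3 and ethyl acetate, and the organic phase was back-extracted into 0.5 N HCl. Amiloride in the acid phase was read spectrofluorometrically (excitation 365 nm, emission 420 nm). Results are mean ± SD, with % recovery.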

Canis familiaris [30] = assay: Compound was evaluated for percentage recovery from urine after administration of 0.3 mg/kg dose; format: functional, organism-based; parameters: dose 0.3 mg/kg; conditions: Canis lupus familiaris; outline: as §3
Rattus norvegicus [31] = assay: Compound was evaluated for diuretic activity determined by the ability of to induce electrolytic excretion (Cl-) at a time period of 0-24 hr for dose 3 mg/kg; format: functional, Urine; outline: as §1
Rattus norvegicus [32] = assay: Compound was evaluated for diuretic activity determined by the ability to induce electrolytic excretion (Cl-) at a time period of 0-24 hr for dose 81 mg/kg; format: functional, Urine; outline: as §1
Rattus norvegicus [33] = assay: Urine volumes in Sprague-Dawley rats was determined at time period of 0-5 hours dose 81 mg/kg; format: functional; outline: as §1
Rattus norvegicus [34] = assay: Urine volumes in Sprague-Dawley rats was determined at time period of 0-5 hours dose 9 mg/kg; format: functional; outline: as §1
Rattus norvegicus [35] = assay: Urine volumes in Sprague-Dawley rats was determined at time period of 0-5 hours dose 27 mg/kg; format: functional; outline: as §1
Rattus norvegicus [36] = assay: Urine volumes in Sprague-Dawley rats was determined at time period of 0-5 hours dose 3 mg/kg; format: functional; outline: as §1
Canis familiaris [37] = assay: Compound was evaluated for urinary levels (mg) after administration at time period
Canis familiaris [38] = assay: Diuretic activity in mongrel dog was determined by the ability to induce electrolytic excretion (K+) at a time period of 0-5 hr after administration of 5 mg/kg dose.
Canis familiaris [39] = assay: Diuretic activity in mongrel dog was determined by the ability to induce electrolytic excretion (CL-) at a time period of 0-5 hr after administration of 5 mg/kg dose.
Canis familiaris [40] = assay: Diuretic activity in mongrel dog was determined by the ability to induce electrolytic excretion (Na+) at a time period of 0-5 hr after administration of 5 mg/kg dose.
Rattus norvegicus [41] = assay: Urine volumes was determined at time period of 0-5 hours for dose 27 mg/kg; format: functional; outline: as §2
Rattus norvegicus [42] = assay: Urine volumes was determined at time period of 0-5 hours for dose 9 mg/kg; format: functional; outline: as §2
Rattus norvegicus [43] = assay: Urine volumes was determined in Sprague-Dawley rats was determined at time period of 0-5 hours at 9 mg/kg; format: functional; outline: as §1
Rattus norvegicus [44] = assay: Urine volumes in Sprague-Dawley rats was determined at time period of 0-5 hours at 3 mg/kg; format: functional; outline: as §1
Rattus norvegicus [45] = assay: Urine volumes in Sprague-Dawley rats was determined at time period of 0-5 hours at 81 mg/kg; format: functional; outline: as §1
Rattus norvegicus [46] = assay: Urine volumes in Sprague-Dawley rats was determined at time period of 0-5 hours at 27 mg/kg; format: functional; outline: as §1
Canis familiaris [47] = assay: Diuretic activity in mongrel dog was determined by the ability of compound to induce electrolytic excretion (CL-) at a time period of 0-5 hr after administration of 5 mg/kg dose.

SMILES: CN(C)c1nc(N)c(-c2nc(N)[n+](C)o2)nc1Cl.[I-]
- Diuretic effect (Rattus norvegicus [1]): 114
- Diuretic effect (Rattus norvegicus [2]): 68
- Diuretic effect (Rattus norvegicus [3]): 97
- Diuretic effect (Rattus norvegicus [4]): 6
- Diuretic effect (Rattus norvegicus [5]): 2
- Diuretic effect (Rattus norvegicus [6]): 5
- Diuretic effect (Rattus norvegicus [7]): 2
- Diuretic effect (Rattus norvegicus [8]): 299
- Diuretic effect (Rattus norvegicus [9]): 185
- Diuretic effect (Rattus norvegicus [10]): 389
- Diuretic effect (Rattus norvegicus [11]): 224
- Diuretic effect (Rattus norvegicus [12]): 100
- Diuretic effect (Rattus norvegicus [13]): 55
- Diuretic effect (Rattus norvegicus [14]): 154
- Diuretic effect (Rattus norvegicus [15]): 60
- Diuretic effect (Rattus norvegicus [16]): 322
- Diuretic effect (Rattus norvegicus [17]): 209
- Diuretic effect (Rattus norvegicus [18]): 153
- Diuretic effect (Rattus norvegicus [19]): 169
- Diuretic effect (Rattus norvegicus [20]): 37
- Diuretic effect (Rattus norvegicus [21]): 95
- Diuretic effect (Rattus norvegicus [22]): 35
- Diuretic effect (Rattus norvegicus [23]): 62
- Urine volume (Rattus norvegicus [24]): 29 mL
- Urine volume (Rattus norvegicus [25]): 26 mL
- Urine volume (Rattus norvegicus [26]): 31 mL
- Urine volume (Rattus norvegicus [27]): 27 mL
- Diuretic effect (Rattus norvegicus [28]): 56

SMILES: Nc1noc(-c2nc(Cl)c(N)nc2N)n1
- Recovery (Canis familiaris [29]): 36.2% and 22.4%
- Recovery (Canis familiaris [30]): 24.2%
- Diuretic effect (Rattus norvegicus [1]): 79
- Diuretic effect (Rattus norvegicus [2]): 72
- Diuretic effect (Rattus norvegicus [3]): 102
- Diuretic effect (Rattus norvegicus [4]): 4
- Diuretic effect (Rattus norvegicus [5]): 7
- Diuretic effect (Rattus norvegicus [6]): 5
- Diuretic effect (Rattus norvegicus [7]): 4
- Diuretic effect (Rattus norvegicus [8]): 292
- Diuretic effect (Rattus norvegicus [9]): 184
- Diuretic effect (Rattus norvegicus [10]): 396
- Diuretic effect (Rattus norvegicus [11]): 269
- Diuretic effect (Rattus norvegicus [12]): 67
- Diuretic effect (Rattus norvegicus [13]): 64
- Diuretic effect (Rattus norvegicus [14]): 135
- Diuretic effect (Rattus norvegicus [15]): 69
- Diuretic effect (Rattus norvegicus [31]): 152
- Diuretic effect (Rattus norvegicus [17]): 258
- Diuretic effect (Rattus norvegicus [32]): 344
- Diuretic effect (Rattus norvegicus [19]): 235
- Diuretic effect (Rattus norvegicus [20]): 36
- Diuretic effect (Rattus norvegicus [21]): 73
- Diuretic effect (Rattus norvegicus [22]): 35
- Diuretic effect (Rattus norvegicus [23]): 79
- Urine volume (Rattus norvegicus [33]): 25 mL
- Urine volume (Rattus norvegicus [34]): 28 mL
- Urine volume (Rattus norvegicus [35]): 26 mL
- Urine volume (Rattus norvegicus [36]): 24 mL
- Diuretic effect (Rattus norvegicus [28]): 32
- Urinary level (Canis familiaris [37]): 0.42 mg
- Diuretic effect (Canis familiaris [38]): 0.9
- Diuretic effect (Canis familiaris [39]): 4.3
- Diuretic effect (Canis familiaris [40]): 6.5

SMILES: CN(C)c1nc(N)c(-c2nc(N)no2)nc1Cl
- Diuretic effect (Rattus norvegicus [1]): 97
- Diuretic effect (Rattus norvegicus [2]): 53
- Diuretic effect (Rattus norvegicus [3]): 83
- Diuretic effect (Rattus norvegicus [4]): 1
- Diuretic effect (Rattus norvegicus [5]): 2
- Diuretic effect (Rattus norvegicus [6]): 1
- Diuretic effect (Rattus norvegicus [7]): 2
- Diuretic effect (Rattus norvegicus [8]): 341
- Diuretic effect (Rattus norvegicus [9]): 202
- Diuretic effect (Rattus norvegicus [10]): 352
- Diuretic effect (Rattus norvegicus [11]): 258
- Diuretic effect (Rattus norvegicus [12]): 107
- Diuretic effect (Rattus norvegicus [13]): 64
- Diuretic effect (Rattus norvegicus [14]): 108
- Diuretic effect (Rattus norvegicus [15]): 88
- Diuretic effect (Rattus norvegicus [41]): 0.6
- Diuretic effect (Rattus norvegicus [42]): 7.2
- Diuretic effect (Rattus norvegicus [17]): 270
- Diuretic effect (Rattus norvegicus [18]): 170
- Diuretic effect (Rattus norvegicus [32]): 267
- Diuretic effect (Rattus norvegicus [19]): 200
- Diuretic effect (Rattus norvegicus [20]): 40
- Diuretic effect (Rattus norvegicus [21]): 57
- Diuretic effect (Rattus norvegicus [22]): 48
- Diuretic effect (Rattus norvegicus [23]): 82
- Urine volume (Rattus norvegicus [43]): 32 mL
- Urine volume (Rattus norvegicus [44]): 28 mL
- Urine volume (Rattus norvegicus [45]): 30 mL
- Urine volume (Rattus norvegicus [46]): 31 mL
- Diuretic effect (Rattus norvegicus [28]): 63
- Diuretic effect (Canis familiaris [38]): 0.6
- Diuretic effect (Canis familiaris [40]): 7.2
- Diuretic effect (Canis familiaris [47]): 3
